Reference: ChEMBL document CHEMBL4834426, “Antimalarial Benzimidazole Derivatives Incorporating Phenolic Mannich Base Side Chains Inhibit Microtubule and Hemozoin Formation: Structure-Activity Relationship and In Vivo Oral Efficacy Studies” (J Med Chem, 2021)
Calls of active or inactive are those of the source. The rule behind the calls is not given here.

Columns and labels:
[1] = Half life in Balb/c mouse at 10 mg/kg, po measured up to 24 hrs by LC-MS/MS analysis; assay type: ADME, organism-based; settings: in vivo
Outline: (§1)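 Male Balb/c mice, not fasted, food and water ad libitum; single oral dose. Tail-vein blood into heparinized tubes at 0.5, 1, 3, 5, 7, 9 and 24 h, stored at −80 °C. Whole blood protein-precipitated with acetonitrile containing internal standard, analyzed by LC−MS/MS (LOQ 2 ng/mL). Parameters by noncompartmental analysis with curve stripping. Mean of three mice per point.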

Plasmodium falciparum [2] = assay: Antimalarial activity against asexual blood stage multi drug-resistant Plasmodium falciparum K1 infected in erythrocytes assessed as reduction in parasitemia incubated up to 72 hrs by [3H]hypoxanthine incorporation assay; assay type: functional, organism-based
Outline: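 [³H]-Hypoxanthine incorporation assay (modified) on asexual blood-stage P. falciparum in vitro. IC₅₀ values are means of ≥2 independent experiments.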

Plasmodium falciparum [3] = assay: Antiplasmodial activity against […] Plasmodium falciparum NF54 early gametocytes transfected with GFP-Luc […] at 1 uM incubated for 48 hrs by microscopy based luciferase reporter gene assay relative to control; assay type: functional
Outline: (§2)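 NF54-Pfs16-GFP-Luc gametocytes, assays set up day 5 (early, stage II/III) or day 10 (late, stage IV/V). Culture at 2−3% gametocytemia, 1.5% hematocrit, 48 h drug exposure at 37 °C under 90% N₂/5% O₂/5% CO₂. Lysates mixed with luciferin; bioluminescence read with 10 s integration. Dual-point: one biological repeat in technical triplicate. Methylene blue (5 μM) reference.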

Plasmodium falciparum [4] = assay: Antiplasmodial activity against […] Plasmodium falciparum NF54 late gametocytes transfected with GFP-Luc […] at 5 uM incubated for 48 hrs by microscopy based luciferase reporter gene assay relative to control; assay type: functional; outline: as §2
CHO = assay: Cytotoxicity against CHO cells assessed as inhibition of cell viability by MTT assay; assay type: cell-based; settings: Cricetulus griseus
[5] = Selectivity index, ratio of IC50 for Cytotoxicity against CHO cells assessed as inhibition of cell viability by MTT assay to IC50 for antimalarial activity against asexual blood stage Plasmodium falciparum NF54 assessed as reduction in parasitemia incubated up to 72 hrs by [3H]hypoxanthine incorporation assay; assay type: toxicity, cell-based; settings: hamster, read-out: Selectivity Index
Outline: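 Selectivity index is IC₅₀(CHO)/IC₅₀(NF54). […] IC₅₀ came from nonlinear dose-response fitting. Parasite IC₅₀ came from the [³H]-hypoxanthine assay.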

[6] = Metabolic stability in mouse liver microsomes assessed as compound remaining at 1 uM incubated for 30 mins by LC-MS/MS analysis; assay type: ADME, Microsome; settings: read-out: Stabilty
Outline: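 Single-point design: 1 μM compound with 0.4 mg/mL liver microsomes in 0.1 M phosphate buffer pH 7.4 for 30 min. Quenched with ice-cold acetonitrile containing carbamazepine internal standard, centrifuged, analyzed by LC−MS/MS. Percent remaining from internal-standard-corrected peak areas at 30 min versus 0 min. Propranolol, midazolam and MMV390048 as controls.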

[7] = AUC (0 to t) in Balb/c mouse at 10 mg/kg, po measured up to 24 hrs by LC-MS/MS analysis; assay type: ADME, organism-based; design: dose 10 mg/kg, time <=24; settings: in vivo; outline: as §1
[8] = Oral bioavailability in Balb/c mouse at 10 mg/kg measured up to 24 hrs by LC-MS/MS analysis; assay type: ADME, organism-based; settings: in vivo; outline: as §1
[9] = test system: Plasmodium falciparum NF54; assay: Inhibition of tubulin polymerization in asexual blood stage Plasmodium falciparum NF54 at 600 nM incubated for 24 hrs by tubulin tracker Oregon Green staining method
Outline: (§3)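 Treatment at 600 nM for asexual parasites (~1% parasitemia, 5% hematocrit, sorbitol-synchronized rings) or 2400 nM for early gametocytes (~2% gametocytemia, 2% hematocrit, 20% I/60% II/20% III). 24 h at 37 °C, 90% N₂/5% CO₂/5% O₂, DMSO <0.1%. Stained with 250 nM Tubulin Tracker Oregon Green 488 for 30 min and Hoechst (100 nM) for 10 min. PBS-washed, imaged live by confocal microscopy. Colchicine (20 μM) positive control.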

[10] = test system: Plasmodium falciparum NF54; assay: Inhibition of tubulin polymerization in asexual stage (I) Plasmodium falciparum NF54 early gametocytes at 2400 nM incubated for 24 hrs by tubulin tracker Oregon Green staining method; outline: as §3
[11] = test system: Plasmodium falciparum NF54; assay: Inhibition of tubulin polymerization in […] Plasmodium falciparum NF54 early gametocytes at 2400 nM incubated for 24 hrs by tubulin tracker Oregon Green staining method; outline: as §3
Plasmodium falciparum [12] = assay: Antiplasmodial activity against […] Plasmodium falciparum NF54 late gametocytes transfected with GFP-Luc […] incubated for 48 hrs by microscopy based luciferase reporter gene assay relative to control; assay type: functional, organism-based; settings: NF54, 48 h
Outline: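 Transgenic NF54-Pfs16-GFP-Luc gametocytes, read by luciferase reporter. Early assays were set up on day 5 (50% stage II/50% stage III) and late assays on day 10 (40% stage IV/60% stage V). Luciferin was added to lysates at room temperature and bioluminescence read. Methylene blue (5 μM) was the reference. Single-point screens at 1 and 5 μM used n=1 in technical triplicate. IC₅₀ came from a normalized nonlinear fit, n≥3 in triplicate.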

CCNCc1cc(Cl)cc(Nc2nc3cc(F)c(F)cc3n2Cc2ccc(C(F)(F)F)cc2)c1O
half-life [1]: 8.3 h
IC50 (Plasmodium falciparum [2]): 80 nM
inhibition at 1 µM (Plasmodium falciparum [3]): 62%
inhibition at 5 µM (Plasmodium falciparum [4]): 0%
IC50 (CHO): > 50000 nM
selectivity ratio at 72 h [5]: > 263
remaining at 0.5 h, 1 µM [6]: 86%
AUCt [7]: 321 µmol·min/L
bioavailability [8]: 24%
inhibition [9]: Active
inhibition [10]: inactive
inhibition [11]: Active
IC50 (Plasmodium falciparum [12]): > 5000 nM
